{
  "source": "paper PMC4455945",
  "about": "(Journal of the American Chemical Society, 2015)",
  "key": {"Purified 26S proteasome": {"biological_target": "Purified 26S proteasome (Homo sapiens, UniProt P20618+P28074)", "test": "Cleavage of Suc-LLVY-AMC by purified 26S proteasome", "format": "biochemical"}, "Rpn13 [1]": {"biological_target": "T1, Rpn13 (Homo sapiens, UniProt Q16186)", "T1 sequence (Q16186 whole entry)": "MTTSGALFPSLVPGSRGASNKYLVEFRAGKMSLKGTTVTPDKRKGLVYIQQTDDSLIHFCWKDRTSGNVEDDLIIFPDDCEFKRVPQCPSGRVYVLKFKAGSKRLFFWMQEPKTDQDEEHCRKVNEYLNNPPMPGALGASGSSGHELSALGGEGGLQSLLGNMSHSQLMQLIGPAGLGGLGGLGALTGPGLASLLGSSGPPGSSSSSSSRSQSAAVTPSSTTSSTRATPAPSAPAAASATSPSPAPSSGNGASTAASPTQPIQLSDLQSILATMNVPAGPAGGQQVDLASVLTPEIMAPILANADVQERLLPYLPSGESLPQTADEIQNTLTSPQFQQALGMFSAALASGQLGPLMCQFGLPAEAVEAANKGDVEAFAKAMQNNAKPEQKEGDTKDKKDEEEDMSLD", "test": "FP competition against fluorescently labeled 11 bound to Rpn13", "format": "binding", "settings": "increasing amounts of competitor", "summary_of_the_method": "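Rpn13 pre-incubated with fluorescein-labelled test peptoid to form the complex, then challenged with increasing amounts of unlabelled competitor: either a covalent Rpn13 inhibitor reported to react at Cys88, or the unlabelled form of the same peptoid. Read-out is the change in fluorescence polarization.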"}, "Rpn13 [2]": {"biological_target": "T1, Rpn13", "settings": "assay not described; cited from earlier work"}, "HEK-293T cells": {"system": "HEK-293T cells", "test": "Cell viability of HEK-293T cells", "format": "cell-based", "settings": "concentration of 100 μM", "summary_of_the_method": "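HEK-293T cells were tested alongside multiple myeloma lines after exposure to test peptoids. Viability was read as fluorescence (RFU).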"}, "HEK293-T cells": {"system": "HEK293-T cells", "test": "Anti-Ub Western blot of poly-ubiquitin conjugates in HEK293-T cells", "format": "cell-based", "settings": "relative to vehicle-treated cells"}},
  "note": "Peptide text beside a SMILES is read from it. * marks the point of attachment. Cbz = O=C(OCc1ccccc1)*",
  "data": [
    {"smiles": "CC(C)C[C@H](NC(=O)[C@H](Cc1ccccc1)NC(=O)c1cnccn1)B(O)O", "note": "[Bortezomib]", "values": [
      {"measurement": "effect on hydrolysis of the fluorogenic peptide (fluorescence)", "setting": "Purified 26S proteasome", "value": "dose-sensitive decrease of fluorescence"}
    ]},
    {"smiles": "Cl.N[C@@H](Cc1ccccc1)C(=O)N1C/C(=C/c2ccc(Cl)c(Cl)c2)C(=O)/C(=C\\c2ccc(Cl)c(Cl)c2)C1", "note": "[RA-190]", "values": [
      {"measurement": "competition of the fluorescently labeled 11-Rpn13 complex (FP signal)", "setting": "Rpn13 [1]", "value": "insensitive"},
      {"measurement": "IC50", "setting": "Rpn13 [2]", "value": 0.1, "unit": "µM"}
    ]},
    {"smiles": "CC(C)C[C@@H](C=O)NC(=O)[C@H](CC(C)C)NC(=O)[C@H](CC(C)C)NC(=O)OCc1ccccc1", "note": "[MG-132] (Cbz-Leu-Leu-Leu-aldehyde)", "values": [
      {"measurement": "cell death of HEK-293T cells at 100 μM", "setting": "HEK-293T cells", "value": "no significant cell death"},
      {"measurement": "accumulation of ubiquitylated proteins", "setting": "HEK293-T cells", "value": "accumulation of ubiquitylated proteins does occur"}
    ]}
  ]
}
